{"source": "ChEMBL document CHEMBL3112444", "about": "“Synthesis and anticancer activity of focused compound libraries from the natural product lead, oroidin” (2014)", "key": {"[1]": {"test": "Cytotoxicity against human MIA cells assessed as growth inhibition after 72 hrs by MTT assay", "type": "functional", "method_in_brief": "(§1)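 Cells in logarithmic growth kept in DMEM with 10% FBS, 10 mM sodium bicarbonate, penicillin 100 IU/mL, glutamine 4 mM, at 37 °C under 5% CO2. Plated in duplicate at 2500–4000 cells/well. Compound (30 mM DMSO stock) added 24 h after plating. MTT read at 540 nm after 72 h exposure.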"}, "[2]": {"test": "Cytotoxicity against human BE(2)-C cells assessed as growth inhibition at 25 uM after 72 hrs by MTT assay relative to control", "type": "functional", "conditions": "read-out: GI", "method_in_brief": "as §1"}, "[3]": {"test": "Cytotoxicity against human U87 cells assessed as growth inhibition at 25 uM after 72 hrs by MTT assay relative to control", "type": "functional, U-87MG ATCC", "conditions": "U-87 MG, read-out: GI", "method_in_brief": "as §1"}, "[4]": {"test": "Cytotoxicity against human H460 cells assessed as growth inhibition after 72 hrs by MTT assay", "type": "functional", "conditions": "NCI-H460, 72 h", "method_in_brief": "as §1"}, "A2780 [5]": {"test_system": "A2780", "test": "Cytotoxicity against human A2780 cells assessed as growth inhibition at 25 uM after 72 hrs by MTT assay relative to control", "type": "functional", "conditions": "A2780, 72 h, read-out: GI", "method_in_brief": "as §1"}, "HT-29 [6]": {"test_system": "HT-29", "test": "Cytotoxicity against human HT-29 cells assessed as growth inhibition at 25 uM after 72 hrs by MTT assay relative to control", "type": "functional", "conditions": "HT-29, 72 h, read-out: GI", "method_in_brief": "as §1"}, "[7]": {"test": "Cytotoxicity against mouse SMA cells assessed as growth inhibition at 25 uM after 72 hrs by MTT assay relative to control", "type": "functional", "conditions": "read-out: GI", "method_in_brief": "as §1"}, "[8]": {"test": "Cytotoxicity against human MIA cells assessed as growth inhibition at 25 uM after 72 hrs by MTT assay relative to control", "type": "functional", "conditions": "read-out: GI", "method_in_brief": "as §1"}, "MCF7 [9]": {"test_system": "MCF7", "test": "Cytotoxicity against human MCF7 cells assessed as growth inhibition at 25 uM after 72 hrs by MTT assay relative to control", "type": "functional", "conditions": "MCF7, 72 h, read-out: GI", "method_in_brief": "as §1"}, "DU-145 [10]": {"test_system": "DU-145", "test": "Cytotoxicity against human DU145 cells assessed as growth inhibition after 72 hrs by MTT assay", "type": "functional", "conditions": "DU-145, 72 h", "method_in_brief": "as §1"}, "[11]": {"test": "Cytotoxicity against human H460 cells assessed as growth inhibition at 25 uM after 72 hrs by MTT assay relative to control", "type": "functional", "conditions": "NCI-H460, 72 h, read-out: GI", "method_in_brief": "as §1"}, "DU-145 [12]": {"test_system": "DU-145", "test": "Cytotoxicity against human DU145 cells assessed as growth inhibition at 25 uM after 72 hrs by MTT assay relative to control", "type": "functional", "conditions": "DU-145, 72 h, read-out: GI", "method_in_brief": "as §1"}, "[13]": {"test": "Cytotoxicity against human BE(2)-C cells assessed as growth inhibition after 72 hrs by MTT assay", "type": "functional", "method_in_brief": "as §1"}, "[14]": {"test": "Cytotoxicity against human U87 cells assessed as growth inhibition after 72 hrs by MTT assay", "type": "functional, U-87MG ATCC", "conditions": "U-87 MG", "method_in_brief": "as §1"}, "[15]": {"test": "Cytotoxicity against mouse SMA cells assessed as growth inhibition after 72 hrs by MTT assay", "type": "functional", "method_in_brief": "as §1"}, "A2780 [16]": {"test_system": "A2780", "test": "Cytotoxicity against human A2780 cells assessed as growth inhibition after 72 hrs by MTT assay", "type": "functional", "conditions": "A2780, 72 h", "method_in_brief": "as §1"}, "MCF7 [17]": {"test_system": "MCF7", "test": "Cytotoxicity against human MCF7 cells assessed as growth inhibition after 72 hrs by MTT assay", "type": "functional", "conditions": "MCF7, 72 h", "method_in_brief": "as §1"}, "HT-29 [18]": {"test_system": "HT-29", "test": "Cytotoxicity against human HT-29 cells assessed as growth inhibition after 72 hrs by MTT assay", "type": "functional", "conditions": "HT-29, 72 h", "method_in_brief": "as §1"}, "A-431 [19]": {"test_system": "A-431", "test": "Cytotoxicity against human A431 cells assessed as growth inhibition after 72 hrs by MTT assay", "type": "functional", "conditions": "A-431, 72 h", "method_in_brief": "as §1"}, "SW480 [20]": {"test_system": "SW480", "test": "Cytotoxicity against human SW480 cells assessed as growth inhibition at 25 uM after 72 hrs by MTT assay relative to control", "type": "functional", "conditions": "SW480, 72 h, read-out: GI", "method_in_brief": "as §1"}, "SW480 [21]": {"test_system": "SW480", "test": "Cytotoxicity against human SW480 cells assessed as growth inhibition after 72 hrs by MTT assay", "type": "functional", "conditions": "SW480, 72 h", "method_in_brief": "as §1"}, "[22]": {"test": "Cytotoxicity against human SJ-G2 cells assessed as growth inhibition at 25 uM after 72 hrs by MTT assay relative to control", "type": "functional", "conditions": "SJ-G2, 72 h, read-out: GI", "method_in_brief": "as §1"}, "[23]": {"test": "Cytotoxicity against human SJ-G2 cells assessed as growth inhibition after 72 hrs by MTT assay", "type": "functional", "conditions": "SJ-G2, 72 h", "method_in_brief": "as §1"}, "A-431 [24]": {"test_system": "A-431", "test": "Cytotoxicity against human A431 cells assessed as growth inhibition at 25 uM after 72 hrs by MTT assay relative to control", "type": "functional", "conditions": "A-431, 72 h, read-out: GI", "method_in_brief": "as §1"}}}
{"smiles": "O=C(NCCc1ccc(O)cc1)c1cc(Br)c(Br)[nH]1", "values": [{"measurement": "GI50", "setting": "[1]", "result": 43, "unit": "µM"}, {"measurement": "inhibition of growth at 25 µM", "setting": "[2]", "result": 101, "unit": "%"}, {"measurement": "inhibition of growth at 25 µM", "setting": "[3]", "result": "< 0", "unit": "%"}, {"measurement": "GI50", "setting": "[4]", "result": 39, "unit": "µM"}, {"measurement": "inhibition of growth at 25 µM", "setting": "A2780 [5]", "result": 90, "unit": "%"}, {"measurement": "inhibition of growth at 25 µM", "setting": "HT-29 [6]", "result": 48, "unit": "%"}, {"measurement": "inhibition of growth at 25 µM", "setting": "[7]", "result": 46, "unit": "%"}, {"measurement": "inhibition of growth at 25 µM", "setting": "[8]", "result": 20, "unit": "%"}, {"measurement": "inhibition of growth at 25 µM", "setting": "MCF7 [9]", "result": 81, "unit": "%"}, {"measurement": "GI50", "setting": "DU-145 [10]", "result": "> 50", "unit": "µM"}, {"measurement": "inhibition of growth at 25 µM", "setting": "[11]", "result": 11, "unit": "%"}, {"measurement": "inhibition of growth at 25 µM", "setting": "DU-145 [12]", "result": 3, "unit": "%"}, {"measurement": "GI50", "setting": "[13]", "result": 16, "unit": "µM"}, {"measurement": "GI50", "setting": "[14]", "result": "> 50", "unit": "µM"}, {"measurement": "GI50", "setting": "[15]", "result": 23, "unit": "µM"}, {"measurement": "GI50", "setting": "A2780 [16]", "result": 11, "unit": "µM"}, {"measurement": "GI50", "setting": "MCF7 [17]", "result": 12, "unit": "µM"}, {"measurement": "GI50", "setting": "HT-29 [18]", "result": 28, "unit": "µM"}, {"measurement": "GI50", "setting": "A-431 [19]", "result": 20, "unit": "µM"}, {"measurement": "inhibition of growth at 25 µM", "setting": "SW480 [20]", "result": "< 0", "unit": "%"}, {"measurement": "GI50", "setting": "SW480 [21]", "result": "> 50", "unit": "µM"}, {"measurement": "inhibition of growth at 25 µM", "setting": "[22]", "result": 44, "unit": "%"}, {"measurement": "GI50", "setting": "[23]", "result": 30, "unit": "µM"}, {"measurement": "inhibition of growth at 25 µM", "setting": "A-431 [24]", "result": 68, "unit": "%"}]}
